From PubChem BioAssay
Hits are enriched below; roughly 5.7% of the tested compounds scored in any of these assays.
Calb FLC = affects C. albicans growth with fluconazole. C. albicans CaCi-2 (fluconazole-resistant clinical isolate) + fluconazole, Alamar Blue growth, 48 h. growth inhibition, % (test concentration not listed). 0.57% of 300,000 active. AID 1979;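 active means growth inhibition above about 58% in most replicates, limit read from the data, passing the limit was not always enough; inconclusive means exactly half the replicates above a set limit; inactive means most replicates below a set limit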;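 further: all wells also contain fluconazole at 8 µg/ml as a sub-toxic cotreatment; 0% = median of DMSO wells and 100% = median of geldanamycin control wells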
T cruzi inh = T. cruzi replication inhibition; T. cruzi beta-gal in NIH3T3, luminescence, 90 h; inhibition, % (test concentration not listed); 1.4% of 300,000 active;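 active means mean inhibition across valid replicates above about 55%, limit read from the data; inconclusive means mean below that limit but half or more replicates reach it; inactive means mean below it, under half of replicates reach it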;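 further: signal also drops with host cell toxicity which is not excluded here; 0% = plate median of DMSO wells and 100% = zero luminescence signal; higher percent means less beta-gal luminescence so fewer parasites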
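System: mouse NIH/3T3 fibroblasts infected with β-gal-expressing T. cruzi Tulahuen C4 / Input: NIH/3T3 cells, 5,000 per well / Buffer or medium: Low-serum DMEM with 2% FBS / Probe or stimulus: 5000 reporter trypomastigotes per well / Schedule: ≥90 h infection period, 3 h prior cell attachment / Measured by: GalScreen luminescence, 60 min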
CSC inhib = cancer stem cell inhibition. cancer stem cell-like cells viability, luminescence. inhibition, % at 7.5 µM. 1.1% of 300,000 active. AID 2717; in the data active means inhibition above about 75%; inconclusive means no clear call, values can overlap the other calls; tested in HMLE shEcad cells
Mdm2-MdmX inh = disrupts the human Mdm2-MdmX interaction. 3% of 330,000 active. SaOS-2 split-luciferase Mdm2/MdmX complementation, luminescence. O15151+Q00987. inhibition, % at 8 µM;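 active means inhibition of at least 50% at 8 µM in the primary screen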
Target sequence (O15151 whole entry, looked up): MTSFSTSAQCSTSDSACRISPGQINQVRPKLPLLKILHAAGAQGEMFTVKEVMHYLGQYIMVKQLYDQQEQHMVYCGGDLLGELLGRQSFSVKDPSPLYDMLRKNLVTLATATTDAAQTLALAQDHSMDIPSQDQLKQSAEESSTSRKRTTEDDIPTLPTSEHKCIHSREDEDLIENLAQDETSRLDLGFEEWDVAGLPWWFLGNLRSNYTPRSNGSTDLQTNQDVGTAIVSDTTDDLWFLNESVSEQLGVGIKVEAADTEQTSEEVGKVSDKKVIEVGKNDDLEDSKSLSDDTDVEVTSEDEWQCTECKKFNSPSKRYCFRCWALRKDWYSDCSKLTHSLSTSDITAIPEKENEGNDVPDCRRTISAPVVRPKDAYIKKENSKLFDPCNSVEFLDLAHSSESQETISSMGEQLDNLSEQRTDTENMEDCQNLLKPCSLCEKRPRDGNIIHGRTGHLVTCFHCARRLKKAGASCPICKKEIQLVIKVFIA
Target sequence (Q00987 whole entry, looked up): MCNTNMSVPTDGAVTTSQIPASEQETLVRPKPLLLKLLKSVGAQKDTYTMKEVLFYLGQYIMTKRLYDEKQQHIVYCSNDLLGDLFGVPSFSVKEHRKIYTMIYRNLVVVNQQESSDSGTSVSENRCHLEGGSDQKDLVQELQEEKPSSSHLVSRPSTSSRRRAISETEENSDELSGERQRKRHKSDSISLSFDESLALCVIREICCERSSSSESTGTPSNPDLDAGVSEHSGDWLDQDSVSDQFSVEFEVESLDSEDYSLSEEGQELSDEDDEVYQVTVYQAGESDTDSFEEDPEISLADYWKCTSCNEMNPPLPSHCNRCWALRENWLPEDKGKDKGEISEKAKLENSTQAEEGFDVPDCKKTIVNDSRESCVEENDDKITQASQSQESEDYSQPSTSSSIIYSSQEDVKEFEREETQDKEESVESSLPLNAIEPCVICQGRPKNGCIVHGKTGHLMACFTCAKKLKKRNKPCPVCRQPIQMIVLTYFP
SKKanGAS inh = inhibitors of SKKanGAS S. pyogenes growth in kanamycin (SK-promoter or general growth effect); inhibition, % at 7.5 µM; 1.3% of 300,000 active; BacTiter-Glo, 6 h;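 active means mean replicate score, as percent of positive control median, at least 50; inconclusive means mean below 50 but one replicate at or above 50; inactive means mean and every replicate below 50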;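 further: strain carries kanamycin resistance gene driven by streptokinase promoter and grows in 40 µg/ml kanamycin; loss of luminescence reflects streptokinase promoter inhibition or plain growth inhibition; 0% = median of DMSO wells and 100% = positive control at its reference dose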
Beta apoptosis = beta cell apoptosis inhibition; INS-1E cytokine-induced death, ATP luminescence, 48 h; percent of positive-control rescue, neutral wells zero; protection from apoptosis, % (concentration not given with the values); 0.8% of 300,000 active;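 active means Every replicate reaches about 75%, or at least half do and their mean reaches it too, limit read from the data; inconclusive means At least half of replicates reach the limit but their mean does not; inactive means Under half of replicates reach the limit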;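 further: 0% = cytokine-treated negative control wells and 100% = positive control rescue; higher means more ATP so stronger rescue from cytokine killing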
Mdm2 MdmX conf = human Mdm2/MdmX binding inhibition, confirmed; luminescent assay; AID 489028; shares compounds with Mdm2-MdmX inh; inhibition, % at 8 µM; 55% of 10,000 active; in the data active means inhibition above about 40%
Full FLuc ctr = counter-screen for Mdm2/MdmX inhibitors: full-length luciferase. shares compounds with Mdm2-MdmX inh. SaOS-2 full-length luciferase counterscreen, luminescence. inhibition, % at 8 µM. 77% of 6,200 active;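 active means mean inhibition at 8 µM reaching about 37%, which flags the compound as non-specific, limit read from the data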;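 further: p53-null SaOS-2 cells with luciferase driven by a doxycycline-inducible promoter; compound on cells about two nights before reading with doxycycline added after day one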
The depositor's hits bear a star.

How did COc1ccc2[nH]c3c(c2c1)CCN1C(=O)C(CC(=O)NCC24CC5CC(CC(C5)C2)C4)C[C@H](C(=O)N2CCOCC2)[C@@]31CCC1CCCC1 (stereo not given in full) do in these assays?
Mdm2-MdmX inh: 77*; Mdm2 MdmX conf: 68*; Full FLuc ctr: 43*

What do the screens show for `Cc1ccc(S(=O)(=O)CCC(=O)Nc2nc(-c3ccncc3)cs2)cc1`?
Calb FLC: inconclusive; T cruzi inh: 15; CSC inhib: -7; Mdm2-MdmX inh: 88*; SKKanGAS inh: 0; Beta apoptosis: -18; Mdm2 MdmX conf: 58*; Full FLuc ctr: 37*

How did CCCCNC(=O)C(C1CCCCC1)N(CCN(C)C)C(=O)CCCN1C(=O)NC(c2ccc(-c3ccccc3)cc2)C(C(=O)OCc2ccccc2)=C1C (stereo not given) do in these assays?
Mdm2-MdmX inh: 97*; Mdm2 MdmX conf: 57*; Full FLuc ctr: 1

Results for CC(=O)Nc1cccc(NC(=O)CSc2ccc(-c3ccccn3)nn2)c1 ?
Calb FLC: 27; T cruzi inh: 6; CSC inhib: 0; Mdm2-MdmX inh: 21; SKKanGAS inh: 7; Beta apoptosis: 1

What do the screens show for `Nc1c(C(=O)CSc2ncccn2)c(=O)[nH]c(=O)n1C1CC1`?
Mdm2-MdmX inh: -5; Beta apoptosis: -8

Results for O=C(/C=C/c1ccccc1)c1ccc(NC2=NCCCS2)cc1 ?
CSC inhib: 66; Beta apoptosis: 1

How did Cc1[nH]c2ccccc2c1SCc1nnc(SCc2ccccc2)n1C do in these assays?
Calb FLC: -3; T cruzi inh: 18; CSC inhib: 13; Mdm2-MdmX inh: 24; SKKanGAS inh: 4; Beta apoptosis: -6

How did COc1ccc(C2c3c(ncn(Cc4ccco4)c3=N)Oc3ccc4ccccc4c32)cc1 (stereo not given) do in these assays?
Calb FLC: 4; T cruzi inh: 9; CSC inhib: 94*; Mdm2-MdmX inh: 88*; SKKanGAS inh: 11; Beta apoptosis: -3; Mdm2 MdmX conf: 53*; Full FLuc ctr: 89*

What do the screens show for `NC1=NC[C@H](Cc2ccccc2)N1CCc1cc(C(F)(F)F)cc(C(F)(F)F)c1`?
Calb FLC: 73; T cruzi inh: 32; CSC inhib: 3; Mdm2-MdmX inh: 63*; SKKanGAS inh: 11; Beta apoptosis: 9; Mdm2 MdmX conf: 24

How did COc1ccc(Sc2nnc(Cc3ccccc3)c3ccccc23)cc1 do in these assays?
Calb FLC: 10; T cruzi inh: 46; CSC inhib: 62; Mdm2-MdmX inh: 72*; SKKanGAS inh: 12; Beta apoptosis: -7; Mdm2 MdmX conf: 48*; Full FLuc ctr: 88*

Results for Cc1ccc(C)c(Cn2c3ccccc3c3cnn(CC(=O)NCCCN4CCCCC4)c(=O)c32)c1 ?
Calb FLC: 9; T cruzi inh: 42; CSC inhib: -13; Mdm2-MdmX inh: 92*; SKKanGAS inh: 13; Beta apoptosis: 8; Mdm2 MdmX conf: 48*; Full FLuc ctr: 48*

Results for N#CCC(=O)Nc1ccc(C(=O)Nc2cccc(S(N)(=O)=O)c2)cc1 ?
Calb FLC: 9; T cruzi inh: -1; CSC inhib: -16; Mdm2-MdmX inh: -3; SKKanGAS inh: -8; Beta apoptosis: -3

How did Cc1cc(C)c(C)c(S(=O)(=O)NC(C)C(=O)O)c1C (stereo not given) do in these assays?
Calb FLC: -6; T cruzi inh: -15; CSC inhib: -8; Mdm2-MdmX inh: -25; SKKanGAS inh: -12; Beta apoptosis: -3

How did O=C(Nc1nccs1)c1cccc(S(=O)(=O)N2CCOCC2)c1 do in these assays?
Calb FLC: 23; T cruzi inh: -12; CSC inhib: 3; Mdm2-MdmX inh: 31; SKKanGAS inh: -6; Beta apoptosis: -1

What do the screens show for `Cc1ccc(OCc2nnc(NC(=O)c3cccnc3)s2)cc1`?
Calb FLC: 3; T cruzi inh: 4; CSC inhib: 2; Mdm2-MdmX inh: 20; SKKanGAS inh: 6; Beta apoptosis: -4

Results for Cc1[nH]n(C(N)=S)c(=O)c1N=Nc1cccc([N+](=O)[O-])c1C ?
Calb FLC: -15; T cruzi inh: -34; CSC inhib: 6; Mdm2-MdmX inh: -38; SKKanGAS inh: 6; Beta apoptosis: 21

What do the screens show for `Cc1ccc(C)c(NC(=S)NNC(=O)c2csc(C)c2C)c1`?
Calb FLC: -5; T cruzi inh: 6; CSC inhib: -1; Mdm2-MdmX inh: -27; SKKanGAS inh: -1; Beta apoptosis: 6

How did CCN(CC)S(=O)(=O)c1cccc(C(=O)OCC(=O)NCc2ccccc2OC)c1 do in these assays?
Calb FLC: -2; T cruzi inh: -5; CSC inhib: -11; Mdm2-MdmX inh: 20; SKKanGAS inh: -5; Beta apoptosis: 0

What do the screens show for `COc1ccc(-c2cc(C)no2)cc1S(=O)(=O)NCC1CCN(Cc2cc(C)ccc2C)CC1`?
Calb FLC: 1; T cruzi inh: 35; CSC inhib: 14; Mdm2-MdmX inh: 61*; SKKanGAS inh: 5; Beta apoptosis: -6; Mdm2 MdmX conf: 22

Results for CCCc1nnc(SCC(=O)Nc2nc(C)cs2)n1CCOC ?
Calb FLC: -12; T cruzi inh: -11; CSC inhib: 6; Mdm2-MdmX inh: 14; SKKanGAS inh: 0; Beta apoptosis: -2

Results for COc1ccc(NC(=O)c2cc(CN3C(=O)c4ccccc4C3=O)ccc2OC)cn1 ?
Calb FLC: 8; T cruzi inh: 5; CSC inhib: 23; Mdm2-MdmX inh: 53*; SKKanGAS inh: 4; Beta apoptosis: -3; Mdm2 MdmX conf: 9

What do the screens show for `CCOC(=O)N1CCN(S(=O)(=O)c2ccc(C(=O)Nc3nc4c(s3)CC(C)CC4)cc2)CC1` (stereo not given)?
Calb FLC: 3; T cruzi inh: -5; CSC inhib: -8; Mdm2-MdmX inh: 78*; SKKanGAS inh: -1; Beta apoptosis: 38; Mdm2 MdmX conf: 21

What do the screens show for `CN(C)c1nc(NCc2ccccc2)nc(N/N=C/c2ccc(Br)cc2)n1`?
Calb FLC: -17; T cruzi inh: 19; CSC inhib: 5; Mdm2-MdmX inh: 90*; SKKanGAS inh: 1; Beta apoptosis: 10; Mdm2 MdmX conf: 33

How did CCOC(=O)c1c(NC(=O)C(NCCN(C)C)c2ccccc2)sc2c1CCCC2 (stereo not given) do in these assays?
Calb FLC: -15; T cruzi inh: 26; CSC inhib: 27; Mdm2-MdmX inh: 94*; SKKanGAS inh: 16; Beta apoptosis: 24; Mdm2 MdmX conf: 37; Full FLuc ctr: 69*

How did CCCCn1c2nc3ccccc3nc2c2c(=O)n(CCC(C)C)cnc21 do in these assays?
Calb FLC: -24; T cruzi inh: 9; CSC inhib: -16; Mdm2-MdmX inh: 28; SKKanGAS inh: 8
